Assay results from ChEMBL document CHEMBL3044910, “Antifeedant activity of some pentacyclic triterpene acids and their fatty acid ester analogues” (2003).
The source made the active and inactive calls. The rule behind the calls is not given here.

Key:
Format in all cases: functional
Parameters in all cases: scale not given: the % may be the effect or the level left
Spodoptera litura [1] = assay: Antifeedant activity against fourth-instar larval stage of Spodoptera litura reared on castor leaves assessed as decrease in food consumption at 50 ug/cm2 after 48 hr by no-choice leaf disk assay relative to untreated control
Outline: (§1)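 Larvae reared on fresh castor leaves at 27 ± 1 °C, 65 ± 5% RH, 14:10 light:dark; freshly molted fourth instars used. Treated leaf disks placed with larvae in Petri dishes; leaf area consumed in treated and control disks measured by planimeter. Percent protection corrected for control by Singh and Panth formula; mean with standard deviation reported.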

Spodoptera litura [2] = assay: Antifeedant activity against fourth-instar larval stage of Spodoptera litura reared on castor leaves assessed as decrease in food consumption at 150 ug/cm2 after 48 hr by no-choice leaf disk assay relative to untreated control; outline: as §1
Spodoptera litura [3] = assay: Antifeedant activity against fourth-instar larval stage of Spodoptera litura reared on castor leaves assessed as decrease in food consumption at 100 ug/cm2 after 48 hr by no-choice leaf disk assay relative to untreated control; outline: as §1
Spodoptera litura [4] = assay: Antifeedant activity against fourth-instar larval stage of Spodoptera litura reared on castor leaves assessed as decrease in food consumption at 50 to 150 ug/cm2 measured after 48 hr by no-choice leaf disk assay relative to untreated control
Outline: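 Larvae reared on fresh castor leaves at 27 ± 1 °C, 65 ± 5% relative humidity, 14:10 light:dark; freshly molted fourth-instar larvae used. No-choice leaf disk test in Petri dish at 150, 100 and 50 µg/cm2. Leaf area consumed measured by planimeter at 6, 12, 24 and 48 h in treated and control disks. Percent protection corrected for control protection; mean with standard deviation.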

Structure (SMILES) | Activity (Spodoptera litura [1]) | Activity (Spodoptera litura [2]) | Activity (Spodoptera litura [3]) | Activity (Spodoptera litura [4])
CCCCCCCCCCCCCCCC(=O)O[C@H]1CC[C@]2(C)[C@H]3CC=C4[C@@H]5[C@@H](C)[C@H](C)CC[C@]5(C(=O)O)CC[C@@]4(C)[C@]3(C)CC[C@H]2C1(C)C | >50% | >50% | 40% | –
CCCCCCCCCCCCCCCCCC(=O)O[C@H]1CC[C@]2(C)[C@H]3CC=C4[C@@H]5CC(C)(C)CC[C@]5(C(=O)O)CC[C@@]4(C)[C@]3(C)CC[C@H]2C1(C)C | – | Active | Active | –
C/C=C(\C)C(=O)O[C@H]1C[C@@H](OC(C)=O)[C@@]2(C(=O)OC)CO[C@H]3[C@@H](O)[C@@](C)([C@]45O[C@@]4(C)[C@H]4C[C@@H]5O[C@@H]5OC=C[C@@]54O)[C@H]4[C@]1(CO[C@]4(O)C(=O)OC)[C@@H]32 [AZADIRACTIN] | – | >50% | 40% | 81%
CCCCCCCCCCCCCCCC(=O)O[C@H]1CC[C@]2(C)[C@H]3CC=C4[C@@H]5CC(C)(C)CC[C@]5(C(=O)O)CC[C@@]4(C)[C@]3(C)CC[C@H]2C1(C)C [OLEAN-12-ENE-28-CARBOXY-3BETA-HEXADECANOATE] | 71% | >50% | 40% | –
CC1(C)CC[C@]2(C(=O)O)CC[C@]3(C)C(=CC[C@@H]4[C@@]5(C)CC[C@H](O)C(C)(C)[C@@H]5CC[C@]43C)[C@@H]2C1 [OLEANOLIC_ACID] | – | Active | 40% | –
CCCCCCCCCCCC(=O)O[C@H]1CC[C@]2(C)[C@H]3CC=C4[C@@H]5[C@@H](C)[C@H](C)CC[C@]5(C(=O)O)CC[C@@]4(C)[C@]3(C)CC[C@H]2C1(C)C [URS-12-ENE-28-CARBOXY-3BETA-DODECANOATE] | – | >50% | 40% | –
CCCCCCCCCCCCCCCCCC(=O)O[C@H]1CC[C@]2(C)[C@H]3CC=C4[C@@H]5[C@@H](C)[C@H](C)CC[C@]5(C(=O)O)CC[C@@]4(C)[C@]3(C)CC[C@H]2C1(C)C [URS-12-ENE-28-CARBOXY-3BETA-OCTADECANOATE] | 74% | >50% | 40% | –
CCCCCCCCCCCCCC(=O)O[C@H]1CC[C@]2(C)[C@H]3CC=C4[C@@H]5[C@@H](C)[C@H](C)CC[C@]5(C(=O)O)CC[C@@]4(C)[C@]3(C)CC[C@H]2C1(C)C [URS-12-ENE-28-CARBOXY-3BETA-TETRADECANOATE] | >50% | >50% | 40% | –
C[C@H]1[C@H](C)CC[C@]2(C(=O)O)CC[C@]3(C)C(=CC[C@@H]4[C@@]5(C)CC[C@H](O)C(C)(C)[C@@H]5CC[C@]43C)[C@H]12 [URSOLIC ACID] | – | >50% | 40% | –
